Assay outcomes deposited in PubChem BioAssay by Broad Institute.
DENV2 CPE – DENV2-induced cell death inhibition | DENV2-infected cells, cytopathic effect rescue, plate reader | 350,000 tested, 1.7% active | CPE inhibition, % at 9.99 µM; in the data active means CPE inhibition above about 20%, passing the limit was not always enough; inconclusive means no clear call, values can overlap the other calls; tested in BHK-21 cells
CFTR F508del cor – CFTR F508del correction in bronchial cells; CFBE cells, YFP halide quenching; stimulated with forskolin plus potentiator P3; % fluorescence drop versus neutral controls; activity (quench increase), % at 7.58 µM; 350,000 tested, 0.36% active; AID 720511;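 active means mean added fluorescence quench of at least 8% versus neutral control, with both replicates also reaching 8%; inconclusive means only one of the mean or replicate conditions met; inactive means mean below 8% and not both replicates reaching 8%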;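 further: cells transiently co-express mutant CFTR-F508del with the halide-sensitive YFP; corrector assay measuring rescue of mutant channel to the surface after 24 h compound exposure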
ERAP1 inh – ERAP1 (human) enzyme inhibition; Q9NZ08; recombinant ERAP1, Leu-AMC fluorescence, 60 min; inhibition, % at 10.7 µM; 340,000 tested, 0.15% active; AID 652197;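 active means mean replicate inhibition of at least 30%, or all replicates individually reaching that 30% level; inactive means mean below 30% and not every replicate reaching it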
E-selectin induc – induces E-selectin expression in human endothelial cells; 260,000 tested, 0.37% active; activation, % at 7.58 µM; AID 686992; HUVEC E-selectin immunofluorescence imaging; normalized: neutral wells 0, TNF-alpha wells 100;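 active means mean E-selectin-positive cell signal at least 10% of the positive control, reached in at least 60% of replicates, without over 20% cell loss; inconclusive means no rule given, readout overlaps actives, possibly toxicity-flagged; inactive means the rest, including those meeting only one limit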
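Test system – human umbilical vein endothelial cells (HUVEC), E-selectin induction · Input – 3,000 HUVEC seeded per well · Buffer or medium – EGM-2, gelatin · Compound dosing – single-point compound dose · Detection – immunofluorescence imaging · Measure – percent E-selectin-positive cells · Controls – TNF-alpha high, DMSO low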
FGF22 binding – shifts melting point of recombinant human FGF22; recombinant FGF22 thermal shift, SYPRO orange fluorescence; percent of sucrose octasulfate shift, DMSO zero; Q9HCT0; 340,000 tested, 1.5% active; activity (Tm shift, normalised), % at 9.99 µM;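 active means mean Tm shift, scaled 0 neutral to 100 positive control, at about 1.3% or above, every replicate too, limit read from the data; inconclusive means no clear call, values can overlap the other calls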
Target sequence (Q9HCT0 whole entry, looked up): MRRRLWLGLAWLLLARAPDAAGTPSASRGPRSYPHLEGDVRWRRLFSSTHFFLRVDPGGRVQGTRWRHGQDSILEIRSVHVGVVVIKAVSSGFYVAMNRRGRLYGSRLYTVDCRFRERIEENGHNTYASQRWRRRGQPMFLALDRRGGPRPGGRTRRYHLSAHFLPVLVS
Numbers stand for hits; ! = a repeat was not active. An excerpt weighted towards active compounds, which were near 3.7% of everything screened.

Cc1ccccc1OCc1n(CC(=O)OC2CC(C)CCC2C(C)C)c2ccccc2[n+]1C (configuration not stated) was read as DENV2 CPE inactive, CFTR F508del cor inactive, ERAP1 inh inactive and FGF22 binding 43.3.
`COc1ccccc1C/C(N)=N/OC(=O)COc1cc(C)cc(C)c1C` gave DENV2 CPE inactive, CFTR F508del cor inactive, ERAP1 inh inactive and FGF22 binding 43.
For O=C(Nc1ccccc1)Nc1ccc(F)cc1F the results were DENV2 CPE inactive, CFTR F508del cor inactive, ERAP1 inh inactive, E-selectin induc inactive and FGF22 binding 43.4.
`CN1[C@H](C(=O)NCCc2ccccc2)[C@@H](CO)[C@@H]2Cn3c(cccc3=O)[C@@H]21` gave DENV2 CPE inactive, CFTR F508del cor inactive, ERAP1 inh inactive, E-selectin induc inactive and FGF22 binding inactive.
CN1[C@@H]2c3ccc(-c4ccccc4F)c(=O)n3C[C@@H]2[C@@H](CO)[C@@H]1C(=O)NCc1ccncc1 was read as DENV2 CPE inactive, CFTR F508del cor inactive, ERAP1 inh inactive, E-selectin induc inactive and FGF22 binding inactive.
`Fc1ccc(CCNC(=S)Nc2ccc(F)c(Cl)c2)cc1` gave DENV2 CPE inactive, CFTR F508del cor inactive, ERAP1 inh inactive, E-selectin induc inactive and FGF22 binding 1.9.
For CCOC(=O)C1CCN(C(=O)c2c(-c3ccccc3)noc2C)CC1 the results were DENV2 CPE inactive, CFTR F508del cor inactive, ERAP1 inh inactive, E-selectin induc inactive and FGF22 binding 43.5.
Screening Cc1noc(C)c1S(=O)(=O)Nc1cccc2c1O[C@H](CN(C)C)[C@H](C)CN([C@H](C)CO)C2=O returned DENV2 CPE inactive, CFTR F508del cor inactive, ERAP1 inh inactive, E-selectin induc inactive and FGF22 binding inactive.
`Cc1cc(NC(=O)Nc2cccc(C(F)(F)F)c2)n(C)n1` gave DENV2 CPE inactive, ERAP1 inh inactive and FGF22 binding inactive.
`CC(C)NC(=O)N(C)C[C@@H]1Oc2ccc(NC(=O)Cn3cnnn3)cc2C(=O)N([C@H](C)CO)C[C@H]1C` gave CFTR F508del cor inactive and E-selectin induc 58.6.
COc1ccc(C(=O)NCC(=O)N/N=C/c2ccco2)cc1OC was read as DENV2 CPE inactive, CFTR F508del cor inactive, ERAP1 inh inactive and FGF22 binding inactive.
`C[C@H]1CCCCO[C@H](CN(C)C(=O)Nc2ccc(F)cc2)[C@@H](C)CN([C@@H](C)CO)C(=O)c2cc(NS(=O)(=O)c3ccc(F)cc3)ccc2O1` gave DENV2 CPE 27.1, CFTR F508del cor inactive, E-selectin induc inactive and FGF22 binding inactive.
`C[C@H]1CN([C@@H](C)CO)C(=O)c2cccc(NS(C)(=O)=O)c2O[C@H]1CN(C)S(=O)(=O)c1ccccc1` gave DENV2 CPE inactive, CFTR F508del cor inactive, ERAP1 inh inactive, E-selectin induc inactive and FGF22 binding inactive.
Screening COc1ccc(-c2nc(CCl)cs2)cc1OC returned DENV2 CPE inactive, CFTR F508del cor inactive, ERAP1 inh inactive and FGF22 binding inactive.
For Nc1ccc(C(=O)Nc2ccc3nc(-c4ccncc4)[nH]c3c2)cc1 the results were DENV2 CPE inactive, CFTR F508del cor inactive, ERAP1 inh inactive and FGF22 binding 44.4.
Screening CCCNC(=O)N1CC2(C1)[C@H](c1ccccc1)[C@@H](CO)N2CC1CCOCC1 returned DENV2 CPE 24, CFTR F508del cor inactive, ERAP1 inh inactive, E-selectin induc inactive and FGF22 binding inactive.
